Experimental data: ChEMBL document CHEMBL4354843, “Structure-Based Design of a Potent and Selective Covalent Inhibitor for SRC Kinase That Targets a P-Loop Cysteine” (J Med Chem, 2020)

Experiments:
[1] = target: Serine/threonine-protein kinase SIK2 (Homo sapiens) (UniProt Q9H0K1); assay: Binding affinity to wild-type human full length SIK2 (M1 to N926 residues) expressed in bacterial expression system assessed as residual binding level at 1 uM by Kinomescan method relative to control
Procedure, shortened: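 Active site-directed binding assay (KinomeScan) run across a 468-kinase panel, with the test compound at 1 μM. The read-out is the remaining kinase signal in the presence of compound, expressed as a percentage of the DMSO control. Scores above 35% were taken as weak binding and were not reported.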

[2] = target: Serine/threonine-protein kinase 16 (Homo sapiens) (UniProt O75716); assay: Binding affinity to wild-type human partial length STK16 (G11 to I305 residues) expressed in bacterial expression system assessed as residual binding level at 1 uM by Kinomescan method relative to control
[3] = target: High affinity nerve growth factor receptor (Homo sapiens) (UniProt P04629); assay: Binding affinity to wild-type human partial length TRKA (G475 to G790 residues) expressed in mammalian expression system assessed as residual binding level at 1 uM by Kinomescan method relative to control
[4] = target: Serine/threonine-protein kinase N2 (Homo sapiens) (UniProt Q16513); assay: Binding affinity to wild-type human partial length PKN2 (E634 to C984 residues) expressed in bacterial expression system assessed as residual binding level at 1 uM by Kinomescan method relative to control
[5] = target: Mast/stem cell growth factor receptor Kit (Homo sapiens) (UniProt P10721); assay: Binding affinity to wild-type human partial length autoinhibited KIT (Y545 to D952 residues) expressed in mammalian expression system assessed as residual binding level at 1 uM by Kinomescan method relative to control
[6] = target: Ephrin type-A receptor 4 (Homo sapiens) (UniProt P54764); assay: Binding affinity to wild-type human partial length EPHA4 (T601 to R897 residues) expressed in bacterial expression system assessed as residual binding level at 1 uM by Kinomescan method relative to control
Procedure, shortened: (§1)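 Active-site-directed competition binding panel of 468 kinases (KinomeScan), compound at 1 μM. The read-out is kinase remaining bound, given as a percentage of the DMSO control. […]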

[7] = target: Mitogen-activated protein kinase kinase kinase kinase 5 (Homo sapiens) (UniProt Q9Y4K4); assay: Binding affinity to wild-type human partial length MAP4K5 (M1 to P297 residues) expressed in bacterial expression system assessed as residual binding level at 1 uM by Kinomescan method relative to control
[8] = target: 5'-AMP-activated protein kinase catalytic subunit alpha-1 (Homo sapiens) (UniProt Q13131); assay: Binding affinity to wild-type human partial length AMPK alpha1 (M1 to E306 residues) expressed in bacterial expression system assessed as residual binding level at 1 uM by Kinomescan method relative to control
[9] = tested on: Receptor-type tyrosine-protein kinase FLT3 (Homo sapiens), P36888 [K663Q]; assay: Binding affinity to human partial length FLT3 K663Q mutant (V592 to Y969 residues) expressed in bacterial expression system assessed as residual binding level at 1 uM by Kinomescan method relative to control
Procedure, shortened: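 KinomeScan active site-directed competition binding panel (468 kinases), compound tested at 1 μM. Result expressed as remaining kinase signal versus DMSO control (percent of control).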

[10] = AUC in B6 mouse at 5 mg/kg, ip; format: ADME, organism-based; conditions: in vivo
[11] = target: Serine/threonine-protein kinase DCLK3 (Homo sapiens) (UniProt Q9C098); assay: Binding affinity to wild-type human partial length DCAMKL3 (E140 to V628 residues) expressed in bacterial expression system assessed as residual binding level at 1 uM by Kinomescan method relative to control
[12] = target: Phosphatidylinositol 4-kinase beta (Homo sapiens) (UniProt Q9UBF8); assay: Binding affinity to wild-type human full length PIK4CB (M1 to M828 residues) expressed in mammalian expression system assessed as residual binding level at 1 uM by Kinomescan method relative to control
Procedure, shortened: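 Active-site-directed competition binding panel (KinomeScan) covering 468 kinases. Test agent was screened at 1 μM. The read-out is the remaining kinase signal expressed relative to a DMSO control. Scores above 35%, taken as weak binding, were not reported.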

[13] = target: Dual specificity mitogen-activated protein kinase kinase 2 (Homo sapiens) (UniProt P36507); assay: Binding affinity to wild-type human full length MEK2 (M1 to V400 residues) expressed in mammalian expression system assessed as residual binding level at 1 uM by Kinomescan method relative to control
Procedure, shortened: (§2)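 KinomeScan, an active site-directed competition binding panel of 468 kinases. The test compound was at 1 μM. The readout is remaining kinase binding as a percentage of the DMSO control. Scores above 35% were treated as weak binding and not listed.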

[14] = target: Serine/threonine-protein kinase pim-3 (Homo sapiens) (UniProt Q86V86); assay: Binding affinity to wild-type human partial length PIM3 (G16 to A317 residues) expressed in bacterial expression system assessed as residual binding level at 1 uM by Kinomescan method relative to control
[15] = target: Ribosomal protein S6 kinase alpha-3 (Homo sapiens) (UniProt P51812); assay: Binding affinity to wild-type human partial length N- terminal RSK2 kinase domain 1 (M1 to D394 residues) expressed in mammalian expression system assessed as residual binding level at 1 uM by Kinomescan method relative to control
[16] = target: Serine/threonine-protein kinase D3 (Homo sapiens) (UniProt O94806); assay: Binding affinity to wild-type human partial length PRKD3 (S543 to E863 residues) expressed in bacterial expression system assessed as residual binding level at 1 uM by Kinomescan method relative to control; procedure, shortened: as §1
[17] = target: Leucine-rich repeat serine/threonine-protein kinase 2 (Homo sapiens) (UniProt Q5S007); assay: Binding affinity to wild-type human partial length LRRK2 (H970 to E2527 residues) expressed in mammalian expression system assessed as residual binding level at 1 uM by Kinomescan method relative to control
[18] = target: Tyrosine-protein kinase BTK (Homo sapiens) (UniProt Q06187); assay: Binding affinity to wild-type human full length BTK (M1 to S659 residues) expressed in mammalian expression system assessed as residual binding level at 1 uM by Kinomescan method relative to control; procedure, shortened: as §2
[19] = target: Interleukin-1 receptor-associated kinase 1 (Homo sapiens) (UniProt P51617); assay: Binding affinity to wild-type human partial length IRAK1 (R194 to S712 residues) expressed in mammalian expression system assessed as residual binding level at 1 uM by Kinomescan method relative to control
[20] = target: Dual serine/threonine and tyrosine protein kinase (Homo sapiens) (UniProt Q6XUX3); assay: Binding affinity to wild-type human full length RIPK5 (M1 to T929 residues) expressed in mammalian expression system assessed as residual binding level at 1 uM by Kinomescan method relative to control
Procedure, shortened: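 Active-site-directed competition binding screen across a 468-kinase panel, run with the test compound at 1 μM. The read-out is the kinase signal remaining relative to a DMSO control, reported as a percentage. […]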

Serine/threonine-protein kinase SIK2 (Homo sapiens), sequence (Q9H0K1 whole entry, looked up, the tested form may be a part): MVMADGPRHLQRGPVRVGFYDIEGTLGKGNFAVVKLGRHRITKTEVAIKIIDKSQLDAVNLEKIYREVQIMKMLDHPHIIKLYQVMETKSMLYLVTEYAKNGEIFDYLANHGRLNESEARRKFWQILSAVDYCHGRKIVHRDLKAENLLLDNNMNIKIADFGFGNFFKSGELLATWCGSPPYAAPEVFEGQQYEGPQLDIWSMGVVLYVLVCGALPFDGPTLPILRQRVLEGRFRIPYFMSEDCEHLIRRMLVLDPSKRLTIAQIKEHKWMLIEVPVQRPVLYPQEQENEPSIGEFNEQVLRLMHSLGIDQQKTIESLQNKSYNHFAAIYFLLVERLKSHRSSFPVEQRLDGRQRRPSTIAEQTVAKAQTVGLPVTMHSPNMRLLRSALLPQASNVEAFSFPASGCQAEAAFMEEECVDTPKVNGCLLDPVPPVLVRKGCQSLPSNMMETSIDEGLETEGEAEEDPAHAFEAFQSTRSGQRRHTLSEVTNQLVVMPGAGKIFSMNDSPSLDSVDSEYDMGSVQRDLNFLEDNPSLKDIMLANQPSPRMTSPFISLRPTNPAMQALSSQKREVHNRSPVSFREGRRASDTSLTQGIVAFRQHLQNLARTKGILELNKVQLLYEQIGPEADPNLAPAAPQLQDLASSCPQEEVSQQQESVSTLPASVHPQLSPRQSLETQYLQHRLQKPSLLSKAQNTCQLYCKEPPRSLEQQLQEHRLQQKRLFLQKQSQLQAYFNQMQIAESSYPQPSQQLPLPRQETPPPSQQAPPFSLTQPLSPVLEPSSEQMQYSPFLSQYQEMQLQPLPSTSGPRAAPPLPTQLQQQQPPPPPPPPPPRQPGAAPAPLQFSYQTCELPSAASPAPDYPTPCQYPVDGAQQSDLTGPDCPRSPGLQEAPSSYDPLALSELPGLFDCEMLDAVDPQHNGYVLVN
Serine/threonine-protein kinase DCLK3 (Homo sapiens), sequence (Q9C098 whole entry, the tested form may be a part): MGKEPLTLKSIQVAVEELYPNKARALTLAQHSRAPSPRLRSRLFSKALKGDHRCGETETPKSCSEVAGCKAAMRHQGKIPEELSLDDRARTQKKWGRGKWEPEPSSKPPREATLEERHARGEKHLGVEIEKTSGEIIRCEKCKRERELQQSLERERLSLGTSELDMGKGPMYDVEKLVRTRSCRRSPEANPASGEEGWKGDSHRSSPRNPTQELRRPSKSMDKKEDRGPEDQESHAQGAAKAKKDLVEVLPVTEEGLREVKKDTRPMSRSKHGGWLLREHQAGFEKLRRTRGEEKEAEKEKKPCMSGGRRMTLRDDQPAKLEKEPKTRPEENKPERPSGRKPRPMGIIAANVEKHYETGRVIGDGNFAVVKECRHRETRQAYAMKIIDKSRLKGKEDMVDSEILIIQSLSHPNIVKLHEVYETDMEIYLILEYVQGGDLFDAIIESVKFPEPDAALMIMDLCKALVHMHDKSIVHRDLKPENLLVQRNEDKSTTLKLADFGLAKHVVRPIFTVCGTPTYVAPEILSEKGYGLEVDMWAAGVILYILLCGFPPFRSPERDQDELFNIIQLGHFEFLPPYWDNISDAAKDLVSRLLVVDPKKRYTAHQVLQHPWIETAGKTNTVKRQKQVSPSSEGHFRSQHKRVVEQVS
Phosphatidylinositol 4-kinase beta (Homo sapiens), sequence (Q9UBF8 2-816 limits assumed): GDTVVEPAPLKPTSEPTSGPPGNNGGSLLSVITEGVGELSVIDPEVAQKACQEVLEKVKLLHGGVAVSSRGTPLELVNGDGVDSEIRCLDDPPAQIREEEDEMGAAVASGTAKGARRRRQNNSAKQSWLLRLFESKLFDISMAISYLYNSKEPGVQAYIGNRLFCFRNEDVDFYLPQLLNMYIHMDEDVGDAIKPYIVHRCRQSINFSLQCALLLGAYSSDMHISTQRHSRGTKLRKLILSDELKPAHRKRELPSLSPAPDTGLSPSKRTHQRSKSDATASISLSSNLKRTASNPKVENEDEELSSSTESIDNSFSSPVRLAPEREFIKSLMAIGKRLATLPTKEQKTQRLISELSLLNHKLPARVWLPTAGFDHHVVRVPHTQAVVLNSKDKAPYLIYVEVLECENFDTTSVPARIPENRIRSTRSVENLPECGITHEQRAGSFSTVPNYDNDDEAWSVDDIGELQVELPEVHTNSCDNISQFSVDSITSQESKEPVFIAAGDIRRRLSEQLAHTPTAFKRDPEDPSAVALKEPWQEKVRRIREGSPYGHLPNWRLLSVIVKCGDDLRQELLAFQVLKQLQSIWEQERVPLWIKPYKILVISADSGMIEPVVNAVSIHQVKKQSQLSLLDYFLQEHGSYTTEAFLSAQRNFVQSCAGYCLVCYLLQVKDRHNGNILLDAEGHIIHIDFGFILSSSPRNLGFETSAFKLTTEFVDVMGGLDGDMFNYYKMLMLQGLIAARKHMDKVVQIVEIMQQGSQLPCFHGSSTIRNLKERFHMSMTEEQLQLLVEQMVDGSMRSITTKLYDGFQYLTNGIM
Interleukin-1 receptor-associated kinase 1 (Homo sapiens), sequence (P51617 whole entry, looked up, the tested form may be a part): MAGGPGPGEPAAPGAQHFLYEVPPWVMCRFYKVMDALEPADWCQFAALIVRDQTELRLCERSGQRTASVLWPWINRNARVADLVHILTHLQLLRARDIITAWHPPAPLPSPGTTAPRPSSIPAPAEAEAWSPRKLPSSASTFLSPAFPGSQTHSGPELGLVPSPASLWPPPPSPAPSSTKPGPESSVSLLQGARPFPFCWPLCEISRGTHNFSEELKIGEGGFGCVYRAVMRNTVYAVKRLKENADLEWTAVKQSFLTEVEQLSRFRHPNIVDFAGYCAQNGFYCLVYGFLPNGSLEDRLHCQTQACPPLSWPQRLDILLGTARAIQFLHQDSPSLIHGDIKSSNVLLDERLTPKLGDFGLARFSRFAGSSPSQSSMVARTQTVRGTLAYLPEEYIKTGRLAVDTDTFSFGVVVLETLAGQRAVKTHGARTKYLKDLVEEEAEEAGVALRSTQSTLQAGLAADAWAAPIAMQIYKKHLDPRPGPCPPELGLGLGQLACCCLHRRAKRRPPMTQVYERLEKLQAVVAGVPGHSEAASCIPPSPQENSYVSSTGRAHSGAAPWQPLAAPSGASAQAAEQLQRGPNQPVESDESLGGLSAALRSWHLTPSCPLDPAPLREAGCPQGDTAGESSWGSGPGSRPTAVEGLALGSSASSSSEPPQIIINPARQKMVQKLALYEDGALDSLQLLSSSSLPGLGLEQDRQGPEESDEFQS
Serine/threonine-protein kinase D3 (Homo sapiens), sequence (O94806 whole entry, the tested form may be a part): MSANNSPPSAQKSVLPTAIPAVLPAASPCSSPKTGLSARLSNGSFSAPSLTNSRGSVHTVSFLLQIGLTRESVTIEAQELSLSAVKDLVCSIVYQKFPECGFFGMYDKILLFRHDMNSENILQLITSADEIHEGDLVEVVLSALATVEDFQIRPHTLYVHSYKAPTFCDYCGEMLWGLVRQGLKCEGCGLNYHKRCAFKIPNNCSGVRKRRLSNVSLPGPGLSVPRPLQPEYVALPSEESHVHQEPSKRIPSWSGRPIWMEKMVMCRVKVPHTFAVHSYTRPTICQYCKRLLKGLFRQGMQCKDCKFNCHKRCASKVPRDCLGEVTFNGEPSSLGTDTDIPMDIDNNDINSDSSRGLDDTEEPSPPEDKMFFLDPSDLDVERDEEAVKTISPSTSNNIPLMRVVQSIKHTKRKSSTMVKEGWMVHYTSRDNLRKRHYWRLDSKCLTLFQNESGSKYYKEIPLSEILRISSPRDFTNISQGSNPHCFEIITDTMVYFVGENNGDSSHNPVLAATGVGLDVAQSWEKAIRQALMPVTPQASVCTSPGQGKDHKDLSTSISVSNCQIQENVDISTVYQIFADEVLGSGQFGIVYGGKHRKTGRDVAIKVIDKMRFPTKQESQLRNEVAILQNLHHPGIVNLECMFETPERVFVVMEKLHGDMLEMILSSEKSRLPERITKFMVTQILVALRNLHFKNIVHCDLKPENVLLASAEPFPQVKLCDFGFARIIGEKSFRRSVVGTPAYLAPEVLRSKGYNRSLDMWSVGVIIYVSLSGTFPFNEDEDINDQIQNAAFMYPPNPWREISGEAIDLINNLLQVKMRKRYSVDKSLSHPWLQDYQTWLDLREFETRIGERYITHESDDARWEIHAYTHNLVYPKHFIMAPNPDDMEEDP
5'-AMP-activated protein kinase catalytic subunit alpha-1 (Homo sapiens), sequence (Q13131 whole entry, looked up, the tested form may be a part): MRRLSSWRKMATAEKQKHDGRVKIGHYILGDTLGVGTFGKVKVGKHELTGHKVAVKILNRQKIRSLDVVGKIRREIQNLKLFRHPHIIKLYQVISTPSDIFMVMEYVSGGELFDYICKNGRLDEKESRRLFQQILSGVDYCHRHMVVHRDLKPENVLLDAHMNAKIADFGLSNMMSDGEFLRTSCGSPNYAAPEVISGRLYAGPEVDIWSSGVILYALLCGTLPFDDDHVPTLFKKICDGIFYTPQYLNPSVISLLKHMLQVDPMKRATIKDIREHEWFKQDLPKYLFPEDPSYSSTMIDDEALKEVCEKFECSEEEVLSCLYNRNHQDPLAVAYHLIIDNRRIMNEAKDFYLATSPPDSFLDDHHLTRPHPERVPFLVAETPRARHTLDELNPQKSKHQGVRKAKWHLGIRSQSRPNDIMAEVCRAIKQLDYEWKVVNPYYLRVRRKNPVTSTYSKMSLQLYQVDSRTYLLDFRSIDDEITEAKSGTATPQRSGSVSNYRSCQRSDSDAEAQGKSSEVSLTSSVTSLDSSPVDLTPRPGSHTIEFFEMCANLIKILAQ

C=CC(=O)Nc1ccccc1Nc1nc(Nc2ccc(N3CCN(C)CC3)cc2)ncc1C(=O)Nc1c(C)cccc1Cl
Activity [1]: 67% | Activity [2]: 100% | Activity [3]: 100% | Activity [4]: 100% | Activity [5]: 92% | Activity [6]: 75% | Activity [7]: 100% | Activity [8]: 100% | Activity [9]: 100% | AUC [10]: 212 ng·h/mL | Activity [11]: 100% | Activity [12]: 91% | Activity [13]: 93% | Activity [14]: 100% | Activity [15]: 75% | Activity [16]: 99% | Activity [17]: 100% | Activity [18]: 0.1% | Activity [19]: 100% | Activity [20]: 100%
